High-throughput results: PubChem BioAssay, several laboratories
A selection: hits, their analogues and other compounds. The true share with any hit is near 0.58%.
L929 necroptosis = inhibitors of zVAD-triggered necroptosis, primary screen, L929 cells | L929 zVAD necroptosis rescue, ATP luminescence, 24 h; with zVAD 60 µM | viability rescue, % at 10 µM | actives 0.38% (n = 220,000);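 active = activation, scaled between plate controls, above about 75%, limit read from the data; inactive = activation under that limit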
Mdm2 ligase inh = MDM2-luciferase reporter signal enhancers, primary screen, MDM2 E3 ligase inhibitor project, cell-based, luminescence, 1536-well; E3 ubiquitin-protein ligase Mdm2 (Homo sapiens), Q00987; cell-based MDM2 ubiquitination luciferase reporter, 2 h; 0 = plate control, 100 = twice control, blank-subtracted; signal enhancement, % at 5 µM; actives 0.11% (n = 210,000); AID 1230, 2008;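 active = signal enhancement of 30% or more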;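 also: luminescence tracks abundance of the self-degrading MDM2-luciferase fusion protein; higher signal means inhibition of MDM2 E3 ligase activity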
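Assay system: mammalian cells stably expressing self-ubiquitinating, self-degrading MDM2 E3–luciferase fusion. Quantity: 2000 cells in each well. Medium: DMEM culture medium. Compound dosing: single-point 5 µM. Timing: cell settling 4 h, compound treatment 2 h, both 37 °C. Technique: luciferase luminescence. Read-out basis: percent signal gain over controls, blank-subtracted. Benchmarks: plate controls and plate blanks.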
TNF death inh = inhibitors of TNF-alpha triggered necroptosis, primary screen, cell-based, Jurkat FADD-/-, single concentration | Jurkat FADD-/- TNF necroptosis rescue, ATP luminescence, 24 h; 0 = TNF only, 100 = no-TNF cells | actives 0.068% (n = 220,000) | activation (protection from cell death), % at 10 µM;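 active = activation, meaning protection from cell death, of at least 50% relative to plate controls; inactive = activation below 50%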;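 also: necroptosis triggered by 40 ng/mL TNF-alpha added together with compound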
Rad51 HR inh = human RAD51 strand exchange inhibitors, primary screen, biochemical, fluorescence | inhibition, % at 10 µM | hRad51 DNA strand exchange, fluorescence dequenching | AID 1385, 2008 | actives 0.085% (n = 200,000);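 active = inhibition above 40% at the single screening dose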
Target sequence (Q06609 whole entry, looked up): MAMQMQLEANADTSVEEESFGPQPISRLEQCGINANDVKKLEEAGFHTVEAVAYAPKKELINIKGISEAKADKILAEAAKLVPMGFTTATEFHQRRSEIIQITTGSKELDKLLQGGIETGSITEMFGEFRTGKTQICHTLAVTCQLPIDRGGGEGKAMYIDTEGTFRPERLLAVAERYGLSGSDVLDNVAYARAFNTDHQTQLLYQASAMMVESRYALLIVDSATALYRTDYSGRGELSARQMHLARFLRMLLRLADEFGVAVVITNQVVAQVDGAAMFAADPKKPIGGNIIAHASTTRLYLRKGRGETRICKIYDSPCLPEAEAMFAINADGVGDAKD
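Assay system: Human Rad51 nucleoprotein filaments preassembled on unlabelled ssDNA | Reagent: Donor/quencher-labelled 47-bp dsDNA substrate | Doses: One concentration, 10 µM final | Times: 37 °C 15-min filament assembly, 30-min compound preincubation, 15-min exchange | Technique: Fluorescein emission 520 nm, excitation 485 nm | Benchmarks: Plate control and blank wells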
Pf gamet viab = late stage P. falciparum gametocyte viability inhibitors, primary screen, ATP luminescence, HTS. inhibition, % at 10.9 µM. actives 0.065% (n = 150,000). AID 743093, 2013. P. falciparum stage V gametocytes, 24 h;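 active = inhibition above the mean plus 3 SD of compounds within the control limits, set per campaign, cut at about 38% in these data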
Numbers stand for hits; . = inactive; / = not tested or not shown.

SMILES | L929 necroptosis | Mdm2 ligase inh | TNF death inh | Rad51 HR inh | Pf gamet viab
CS/C(=N\S(=O)(=O)c1cccs1)Nc1ccc(F)c(Cl)c1 | . | . | . | . | 58.5
Cc1ccc(S(=O)(=O)N(c2ccccc2)C2CCS(=O)(=O)C2)cc1 (stereo not given) | . | . | . | . | .
CCN(CC)CC(=O)Nc1c(C#N)cnn1-c1ccccc1 | . | . | . | . | .
COC(C(=O)Nc1ccc(F)cc1)c1ccccc1 (stereo not given) | / | / | 97.7 | . | /
CCCN1C(=O)c2ccc(C(=O)NC3=NCCS3)cc2C1=O | . | . | . | . | /
Cc1ccc(CN2CCc3c(OCC(=O)Nc4cc(C)ccc4C)cccc3C2=O)cc1 | . | . | . | . | /
COCCNc1nc2nonc2nc1N(C)Cc1cccc2cnccc12 | . | 47.8 | . | . | /
COC(C(=O)Nc1ccc(S(=O)(=O)N2CCCCC2)cc1)c1ccccc1 (stereo not given) | . | . | 59.7 | . | .
Cc1cc(O)c(C(C)C)cc1N=Nc1ccccc1C(=O)O | . | . | . | . | .
Cc1nn(Cc2ccccc2)c(N)c1C#N | . | . | 54.1 | . | .
CS/C(=N\S(=O)(=O)c1cccs1)Nc1cccc(Cl)c1C | . | . | . | . | /
CCOc1ccc(OCC)c(NC(=O)C2CCCN(c3ncccn3)C2)c1 (stereo not given) | . | . | . | / | /
O=[N+]([O-])c1ccc(NCc2ccc(Cl)cc2)nc1 | . | . | . | . | .
CCSc1nnc(-c2ccc(Cl)cc2)c2ccccc12 | . | . | . | . | .
COc1ccc(-c2[nH]ncc2CN2CCCC2c2nonc2C)c(F)c1 (stereo not given) | . | . | . | . | 38.6
CCCCc1ccc(S(=O)(=O)Nc2nnc(C)s2)cc1 | / | / | / | / | .
CSc1nc2sc3c(c2c(=O)[nH]1)CCC3 | . | . | . | . | .
CC(C)(C)NC(=O)NC(=O)COC(=O)CNC(=O)c1cc(Cl)cc([N+](=O)[O-])c1 | . | . | . | . | 42
N#Cc1cc2c([nH]c1=S)CCCCCC2 | . | . | . | . | /
C=CC#CC[N+]1(CC#Cc2ccccc2)CCOCC1 | . | . | . | 63.9 | .
N/N=C/C(=N\Nc1ccc(Cl)cc1)C(=O)c1ccncc1 | . | / | . | . | 44.7
Nc1c(Cl)ncnc1N/N=C/c1ccccn1 | . | . | . | . | .
CCOC(=O)/C(=N\Nc1cc(Cl)ccc1Cl)N1CC(C)OC(C)C1 (stereo not given) | . | / | . | 41.9 | .
COc1ccc(O)c(/C=N/n2c(-c3ccco3)csc2=Nc2cccnc2)c1 | . | . | . | / | 53.0
CCC1NC(=O)c2ccccc2N1c1cccc(Cl)c1 (stereo not given) | / | / | / | / | .
SMILES | L929 necroptosis | Mdm2 ligase inh | TNF death inh | Rad51 HR inh | Pf gamet viab
CN(Cc1cccs1)C(=O)c1ccc(S(=O)(=O)NCc2ccco2)cc1 | . | / | . | 44 | .
CCOc1ccc(OCC)c(NC(=O)C2CCN(c3ncccn3)CC2)c1 | . | . | . | 41.6 | .
COc1ccc2c(c1)O[C@H](c1ccc3c(c1)OCO3)[C@@H](O)C2=O | 79.4 | / | . | . | /
Cc1cc(=O)n2[nH]c(N3C(=O)CCC3=O)nc2n1 | . | 30.4 | . | . | /
CNC(=O)NC(=O)COC(=O)/C=C/c1cccc(Br)c1 | . | . | . | . | .
COc1ccc(S(=O)(=O)NC(N)=NCCc2ccccc2)cc1 | . | . | . | . | /
CCCCCC(=O)Nc1cccc2ccccc12 | . | . | . | 43.0 | .
CCN1C(=O)c2ccccc2S(=O)c2ccc(C(=O)N3CCCC3)cc21 (stereo not given) | . | . | . | . | /
CCOc1ccc(CNC(=O)CCS(=O)(=O)Cc2cccc(Cl)c2)cc1OC | . | . | . | 41 | .
C/C(=N\NC(=O)c1cc(-c2ccncc2)nc2ccccc12)c1ccc(OC(F)F)cc1 | . | . | . | . | .
O=c1c2ccccc2nc(/C=C/c2cccnc2)n1Cc1ccccc1 | . | . | . | 48 | .
Fc1ccc(C2=NNC(=NCc3ccccc3)SC2)cc1F | . | . | 51 | . | .
COc1cc(C(=O)O)c2c(c1C)OC(=O)c1c(C)cc(O)c(C=O)c1O2 | / | / | / | 61 | /
CC(C)c1nnc(NC(=O)Cc2ccc(Br)cc2)s1 | / | . | . | . | .
CCN(CC)C(=O)c1ccc(-c2nnc(Nc3ccc(O)cc3)c3ccccc23)cc1 | / | / | / | / | .
NC(=O)COC(=O)CNC(=O)c1cc(Cl)cc([N+](=O)[O-])c1 | . | . | . | . | .
COc1ccc(Cn2c(C)nc3oc4cc(OC)ccc4c(=O)c3c2=O)cc1 | . | . | . | . | .
CC1CCC2(CC1)NC(=O)N(CC(=O)NC(=O)Nc1ccc3c(c1)OCCO3)C2=O (stereo not given) | . | . | . | . | .
CCCCS(=O)(=O)/C=C\C=C/S(=O)(=O)CCCC | . | 31 | . | / | /
O=[N+]([O-])c1ccc(Nc2ccccc2F)nc1 | . | . | 73 | . | .
O=C(Nc1ccc(-c2nnc(-c3ccccc3)o2)cc1)C(F)(F)F | . | . | . | / | /
CN(C1CCS(=O)(=O)C1)S(=O)(=O)c1ccccc1 (stereo not given) | . | . | . | . | 38
COC(=O)c1c(N2C(=O)[C@H]3[C@@H](C2=O)[C@]2(C(=O)Nc4c2ccc(C)c4C)N2CCC[C@@H]32)sc(C)c1C | . | . | . | 41 | /
COC(=O)c1c(N2C(=O)[C@H]3[C@@H](C2=O)[C@]2(C(=O)Nc4c(C)cc(C)cc42)N2CCC[C@@H]32)sc(C)c1C | . | . | . | . | /
Cc1nc2oc3ccccc3c(=O)c2c(=O)n1Cc1ccccc1 | . | . | 60 | . | .
SMILES | L929 necroptosis | Mdm2 ligase inh | TNF death inh | Rad51 HR inh | Pf gamet viab
O=C(c1ccc2ccccc2n1)N1CCN(c2ccccc2O)CC1 | . | / | . | 87.0 | .
CCOc1ccc(CNC(=O)CCSCc2ccccc2F)cc1OC | . | . | . | . | .
CN(C)c1ccc(N=Nc2nc3ccccc3n2C)cc1 | . | / | . | / | 49
Cc1ccc(-c2nn(Cc3ccccc3)cc2/C=C/C(=O)O)cc1C | . | . | . | . | /
CSc1nnc2n(CCc3ccccc3)c(=O)c3c4c(sc3n12)CCCC4 | . | / | . | / | /
O=C(Nc1nccs1)c1cccc(NC(=O)C2CC2)c1 | . | . | . | . | /
Cc1ccc(/C=N/Nc2ncnc3nc[nH]c23)cc1 | . | . | . | . | .
O=C(COC(=O)Cc1ccc(F)cc1)NCc1ccco1 | . | . | . | . | 49.2
